Assays:
E. coli ΔbamBΔtolC = experiment: MIC, CLSI broth microdilution; assay type: cell-based; settings: MH-II broth with dipyridyl
[1] = test system: periplasmic extract of E. coli K12 MG1655; experiment: acc release from fluorogenic peptides in periplasmic extract; assay type: biochemical; settings: HPLC analysis (Figure S9)
[2] = Cleavage of acc peptide by human serum; assay type: in vitro ADME; settings: fluorescence (Figure S8)
In short: (§1)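 Substrate is an N-acetylated peptide with 7-amino-4-carbamoylmethylcoumarin (acc) coupled directly to the P1 residue as an antibiotic surrogate, made by solid-phase synthesis. The substrate is incubated in human or mouse serum, and cleavage is followed as release of free fluorescent amino coumarin.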

[3] = Cleavage of acc peptide by mouse serum; assay type: in vitro ADME; settings: compared with human serum
In short: as §1

E. coli ΔsurA = experiment: MIC, CLSI broth microdilution; assay type: cell-based; settings: MH-II broth with dipyridyl
S. aureus Newman = experiment: MIC, CLSI broth microdilution; assay type: cell-based; settings: MH-II broth with dipyridyl

## CC(=O)NC[C@H]1CN(c2ccc(N3CCN(C(=O)CO)CC3)c(F)c2)C(=O)O1 [eperezolid]
E. coli ΔbamBΔtolC
  MIC: susceptible

## Ac-WSPKYM-acc [compound 1]
[1]
  substrate consumption at the end of the reaction: fully consumed
[2]
  half-life of acc release: 3 to 4 h
[3]
  cleavage by mouse serum: cleaved more rapidly

## eperezolid-NH2 [compound 5]
E. coli ΔsurA
  MIC: 43 µM
S. aureus Newman
  MIC: 43 µM
E. coli ΔbamBΔtolC
  MIC: > 171 µM

From PMC7790458 (Journal of the American Chemical Society, 2020)
